Experimental data published in article PMC8225578 (Journal of medicinal chemistry, 2021).
Read-outs that look alike come from different tables or passages of the source. One block for each molecule: values may come before it. Starred links: 1 amine or outer side, 2 acyl side, 3 side chain; linkers in the order of their positions; H or OH if unused. Non-standard residues stand in square brackets, D forms with d. Residues, ends and D or L forms follow the SMILES beside them. No end group written: not given here. X2 = N6‑isopropyl‑N6‑phenethyl‑lysine, CC(C)N(CCCC[C@H](N[*:1])C(=O)[*:2])CCc1ccccc1; Lys(Et,iPr) = CCN(CCCC[C@H](N)C(=O)O)C(C)C; Me3 = trimethyl (on lysine, Kme3)

Experiments:
[1] = target: H3K36me3 peptide 31-40 (Homo sapiens) (UniProt P68431); settings: cited from earlier work
PHF1 Tudor domain [2] = target: T1, PHF1 Tudor domain (Homo sapiens, UniProt O43189); settings: previously reported 10-mer peptide; cited from earlier work
T1 sequence (O43189 25-87): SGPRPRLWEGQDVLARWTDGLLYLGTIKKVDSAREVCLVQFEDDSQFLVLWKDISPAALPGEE

[3] = target: H3K36me3 15-residue peptide (Homo sapiens) (UniProt P68431); settings: cited from earlier work
PHF1 Tudor domain [4] = target: T1, PHF1 Tudor domain; assay: ITC binding to PHF1 Tudor domain; settings: wildtype PHF1 Tudor domain
PHF1 Tudor W41A = PHF1 Tudor W41A (Homo sapiens, UniProt O43189, W41A); assay: ITC binding to PHF1 Tudor aromatic cage mutant W41A
Sequence of PHF1 Tudor W41A (O43189 25-87 W41A): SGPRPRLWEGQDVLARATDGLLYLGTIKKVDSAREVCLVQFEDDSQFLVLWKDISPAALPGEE
Summary of the method: (§1)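 ITC at 25 °C in 25 mM Tris-HCl pH 7.5, 150 mM NaCl, 2 mM β-mercaptoethanol; typically 100 µM protein, 1 mM compound (10:1). 26 injections, 180 s apart, one-site fit. Fits reach Kd ~100 µM; weaker binding is reported >100 µM. Two independent runs, mean ± SD.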

PHF1 Tudor F65A = PHF1 Tudor F65A (Homo sapiens, UniProt O43189, F65A); assay: ITC binding to PHF1 Tudor aromatic cage mutant F65A
Sequence of PHF1 Tudor F65A (O43189 25-87 F65A): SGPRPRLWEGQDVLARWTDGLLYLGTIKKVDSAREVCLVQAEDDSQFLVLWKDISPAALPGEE
Summary of the method: as §1

PHF1 Tudor Y47A = PHF1 Tudor Y47A (Homo sapiens, UniProt O43189, Y47A); assay: ITC binding to PHF1 Tudor aromatic cage mutant Y47A
Sequence of PHF1 Tudor Y47A (O43189 25-87 Y47A): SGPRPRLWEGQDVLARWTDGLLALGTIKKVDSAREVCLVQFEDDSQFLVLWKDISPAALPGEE
Summary of the method: as §1

[5] = target: T2, PHF1 Tudor domain (residues 25-87), N-terminal His tag (UniProt O43189-1 25-87); assay: ITC
T2 sequence (O43189 25-87): as the sequence (O43189 25-87) above

[6] = target: PHF1 Tudor domain (residues 25-87) Y47A, N-terminal His tag (UniProt O43189-1 25-87, Y47A); assay: ITC
Sequence of PHF1 Tudor domain (residues 25-87) Y47A, N-terminal His tag (O43189 25-87 Y47A): as the sequence (O43189 25-87 Y47A) above

[7] = target: T2, PHF1 Tudor domain (residues 25-87), …; assay: ITC; remark: listed apart in the source
[8] = target: PHF19 Tudor domain (residues 49-115), N-terminal His tag; assay: ITC

Sequence of PHF1 Tudor (O43189 26-89): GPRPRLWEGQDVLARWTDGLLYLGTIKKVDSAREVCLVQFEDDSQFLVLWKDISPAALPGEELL
Sequence of PHF1 (O43189 whole entry): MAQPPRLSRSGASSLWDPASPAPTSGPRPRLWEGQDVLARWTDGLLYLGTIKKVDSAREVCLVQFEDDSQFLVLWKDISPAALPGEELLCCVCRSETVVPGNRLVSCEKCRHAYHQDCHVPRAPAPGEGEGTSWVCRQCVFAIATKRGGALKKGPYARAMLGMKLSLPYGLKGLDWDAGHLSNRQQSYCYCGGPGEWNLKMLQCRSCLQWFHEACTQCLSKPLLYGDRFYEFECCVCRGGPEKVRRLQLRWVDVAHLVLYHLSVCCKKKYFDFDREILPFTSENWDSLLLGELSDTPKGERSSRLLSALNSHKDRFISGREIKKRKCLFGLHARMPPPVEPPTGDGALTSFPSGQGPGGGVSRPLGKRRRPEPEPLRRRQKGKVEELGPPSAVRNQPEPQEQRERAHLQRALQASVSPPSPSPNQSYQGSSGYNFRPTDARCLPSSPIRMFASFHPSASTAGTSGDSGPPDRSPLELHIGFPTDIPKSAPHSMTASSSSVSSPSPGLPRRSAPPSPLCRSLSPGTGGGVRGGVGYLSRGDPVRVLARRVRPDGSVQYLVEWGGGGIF

Molecule: PHF1 Tudor (from UniProt O43189)
Kd [1]: 16 µM

Molecule: H3(31—40): previously reported 10-mer H3K36me3 peptide (ATGGVK(Me3)KPHR; UniProt P68431 32-41, looked up, fragment)
Kd (PHF1 Tudor domain [2]): 16 ± 4 µM

Molecule: PHF1 (from UniProt O43189)
Kd [3]: 4 µM

fold less potent than UNC6641 (PHF1 Tudor domain [4]): about 10 fold
binding to mutant (in words) (PHF1 Tudor W41A): failed to bind
binding to mutant (in words) (PHF1 Tudor F65A): failed to bind
binding to mutant (in words) (PHF1 Tudor Y47A): failed to bind
Molecule: CCN(CCCC[C@H](NC(=O)[C@@H](NC(=O)CNC(=O)CN)C(C)C)C(=O)N[C@@H](CCCCN)C(=O)N1CCC[C@H]1C(=O)N[C@@H](CC(C)C)C(=O)N[C@@H](CCCNC(=N)N)C(N)=O)C(C)C [UNC7643, Amino(((S)-5-amino-4-((S)-2-((S)-1-((2S,5S,8S)-14-amino-2-(4-aminobutyl)-5-(4-(ethyl(isopropyl)amino)butyl)-8-isopropyl-4,7,10,13-tetraoxo-3,6,9,12-tetraazatetradecanoyl)pyrrolidine-2-carboxamido)-4-methylpentanamido)-5-oxopentyl)amino)methaniminium] (H-GGV[Lys(Et,iPr)]KPLR-NH2)

Kd [5]: 10.1 µM
Kd [6]: > 100 µM
Molecule: GGV[N6‑ethyl‑N6‑isopropyl‑lysine]KPLR-NH2 [UNC7643]

Kd [7]: 48 µM
Molecule: VGVK(Me3)KPH-NH2 [H3K36me3 peptide H3(33-39) G33V, VGVKme3KPH]

Kd [7]: 52 µM
Molecule: GGVK(Me3)KPH-NH2 [H3K36me3 peptide H3(33-39), GGVKme3KPH]

Kd [7]: 22.3 µM
Molecule: GGVK(Me3)KPHR-NH2 [H3K36me3 peptide H3(33-40), GGVKme3KPHR]

Kd [8]: 2.1 µM
Kd [6]: > 100 µM
Molecule: GGV[X2]KPLR-NH2 [UNC6641]

Kd [5]: 17.9 µM
Molecule: GGV[N6‑ethyl‑N6‑(1-(furan-2-yl)ethyl)‑lysine]KPLR-NH2 [UNC6640]
